In ChEMBL document CHEMBL2424601, “Synthetic chondramide A analogues stabilize filamentous actin and block invasion by Toxoplasma gondii” (J Nat Prod, 2013):
pEC50: −log10 of the molar value. Activity calls are given as the source filed them. The calls are words filed in the database; no cut-off is given here.

Assays:
HFF = test: Cytotoxicity against HFF after 72 hrs; format: cell-based; conditions: human
Method in brief: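 Confluent HFF monolayers given serial dilutions in complete DMEM with 0.2% DMSO for 72 h; viable cells by MTS colorimetric assay, normalized to untreated cells.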

Toxoplasma gondii [1] = test: Antiparasitic activity against Toxoplasma gondii expressing beta-galactosidase infected in HFF assessed as parasite growth inhibition after 72 hrs; format: functional, organism-based
Method in brief: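 β-gal-expressing parasites preincubated 30 min with compound dilutions in DMEM/10% FBS/gentamicin containing 0.2% DMSO, then inoculated at 500/well onto confluent HFF monolayers and cultured continuously; 72 h at 37 °C, 5% CO2. Lysed cells read with chlorophenol red-β-d-galactopyranoside at A570, normalized to untreated control; EC50 from variable-slope log(inhibitor)-response fit, three experiments (n = 4 replicates).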

[2] = biological target: Actin (Toxoplasma gondii) (UniProt P53476); test: Induction of Toxoplasma gondii N-terminally his-tagged recombinant actin polymerization after 1 hr
Actin (Toxoplasma gondii), sequence (P53476 whole entry): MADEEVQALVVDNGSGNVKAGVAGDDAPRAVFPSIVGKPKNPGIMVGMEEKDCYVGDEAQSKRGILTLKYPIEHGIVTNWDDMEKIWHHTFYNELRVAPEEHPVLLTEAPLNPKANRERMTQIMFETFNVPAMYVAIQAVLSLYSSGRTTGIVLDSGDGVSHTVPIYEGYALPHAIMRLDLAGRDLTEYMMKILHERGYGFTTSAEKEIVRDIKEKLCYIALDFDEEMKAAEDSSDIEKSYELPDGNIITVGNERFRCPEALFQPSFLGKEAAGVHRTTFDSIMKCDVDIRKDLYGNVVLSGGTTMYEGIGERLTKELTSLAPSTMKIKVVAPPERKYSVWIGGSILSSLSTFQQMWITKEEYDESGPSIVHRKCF
Method in brief: (§1)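 His-tagged TgACTI from baculovirus, Ni-NTA purified, cleared at 100000g; 5 μM actin in F-buffer (50 mM KCl, 2 mM MgCl2, 1 mM ATP) with compound plus Alexa 488 phalloidin 1.2 U/μL, 1 h; filaments imaged by fluorescence microscopy (63× oil); lengths averaged over three filaments per point.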

[3] = biological target: Actin (Toxoplasma gondii) (UniProt P53476); test: Induction of Toxoplasma gondii N-terminally his-tagged recombinant actin polymerization at 0.25 uM after 1 hr using phalloidin staining by fluorescence microscopic analysis; method in brief: as §1
[4] = biological target: Actin (Toxoplasma gondii) (UniProt P53476); test: Induction of Toxoplasma gondii N-terminally his-tagged recombinant actin polymerization at 2 uM after 1 hr using phalloidin staining by fluorescence microscopic analysis; method in brief: as §1
Toxoplasma gondii [5] = test: Antiparasitic activity against Toxoplasma gondii expressing beta-galactosidase infected in HFF assessed as parasite growth inhibition treated for 2 hrs followed by washout measured after 48 hrs after 72 hrs relative to continuous culture in presence of drug for 48 hrs; format: functional
Method in brief: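 β-gal-expressing T. gondii preincubated 30 min with compound dilutions in complete DMEM (10% FBS, gentamicin, 0.2% DMSO), 500 parasites/well onto confluent HFF; compound washed out after 2 h versus continuous exposure; 72 h at 37 °C, 5% CO2. Lysis, chlorophenol red-β-D-galactopyranoside, A570 normalized to untreated; variable-slope log(inhibitor)-response fit; three experiments, n = 4.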

SMILES	pEC50 (Toxoplasma gondii [1])	further results
CO[C@@H]1C(=O)O[C@H](C)[C@H](C)/C=C(\C)C[C@H](C)C(=O)N[C@@H](C)C(=O)N(C)[C@H](Cc2c(Cl)[nH]c3ccccc23)C(=O)N[C@H]1c1ccc(O)cc1	6.66	Activity (HFF): Toxic
CO[C@@H]1C(=O)O[C@H](C)[C@H](C)/C=C(\C)C[C@H](C)C(=O)N[C@@H](C)C(=O)N(C)[C@H](Cc2c[nH]c3ccccc23)C(=O)N[C@H]1c1ccc(CCO)cc1	6.22	–
CO[C@@H]1C(=O)O[C@H](C)[C@H](C)/C=C(\C)C[C@H](C)C(=O)N[C@@H](C)C(=O)N(C)[C@H](Cc2c[nH]c3ccccc23)C(=O)N[C@H]1c1ccc(F)cc1	6.49	–
CO[C@@H]1C(=O)O[C@H](C)[C@H](C)/C=C(\C)C[C@H](C)C(=O)N[C@@H](C)C(=O)N(C)[C@H](Cc2c[nH]c3ccccc23)C(=O)N[C@H]1c1ccc(C#N)cc1	6.42	–
CO[C@@H]1C(=O)O[C@H](C)[C@H](C)/C=C(\C)C[C@H](C)C(=O)N[C@@H](C)C(=O)N(C)[C@H](Cc2c[nH]c3ccccc23)C(=O)N[C@H]1c1ccccc1	6.29	Activity [2]: Dose-dependent effect; Activity [3]: Active; Activity [4]: Active; fold change (FC) (Toxoplasma gondii [5]): 1.5
CO[C@@H]1C(=O)O[C@H](C)[C@H](C)/C=C(\C)C[C@H](C)C(=O)N[C@@H](C)C(=O)N(C)[C@H](Cc2c[nH]c3ccccc23)C(=O)N[C@H]1c1ccc(-c2ccccc2)cc1	5.87	–
COc1ccc([C@@H]2NC(=O)[C@@H](Cc3c[nH]c4ccccc34)N(C)C(=O)[C@H](C)NC(=O)[C@@H](C)C/C(C)=C/[C@@H](C)[C@@H](C)OC(=O)[C@H]2OC)cc1	6.16	–
C/C1=C\[C@@H](C)[C@@H](C)OC(=O)C[C@H](c2ccc(O)cc2)NC(=O)[C@@H](Cc2c[nH]c3ccccc23)N(C)C(=O)[C@H](C)NC(=O)[C@@H](C)C1	6.32	Activity (HFF): Toxic
CO[C@@H]1C(=O)O[C@H](C)[C@H](C)/C=C(\C)C[C@H](C)C(=O)N[C@@H](C)C(=O)N(C)[C@H](Cc2c[nH]c3ccccc23)C(=O)N[C@H]1c1ccc(O)cc1	6.25	Activity (HFF): Toxic; Activity [2]: Dose-dependent effect; Activity [3]: Active; Activity [4]: Active
CO[C@@H]1C(=O)O[C@H](C)[C@H](C)/C=C(\C)C[C@H](C)C(=O)N[C@@H](C)C(=O)N(C)[C@H](Cc2c[nH]c3ccccc23)C(=O)N[C@H]1c1ccc([N+](=O)[O-])cc1	6.21	–
CO[C@@H]1C(=O)O[C@H](C)[C@H](C)/C=C(\C)C[C@H](C)C(=O)N[C@@H](C)C(=O)N(C)[C@H](Cc2c[nH]c3ccccc23)C(=O)N[C@H]1c1ccc(C(N)=O)cc1	≤ 4.35	–
C/C1=C\[C@H](C)C[C@H](C)OC(=O)C[C@H](c2ccc(O)cc2)NC(=O)[C@@H](Cc2c(Br)[nH]c3ccccc23)N(C)C(=O)[C@H](C)NC(=O)[C@@H](C)C1 [JASPAMIDE]	6.47	Activity (HFF): Toxic; Activity [2]: Active; fold change (FC) (Toxoplasma gondii [5]): 1.5
CO[C@@H]1C(=O)O[C@H](C)[C@H](C)/C=C(\C)C[C@H](C)C(=O)N[C@@H](C)C(=O)N(C)[C@H](Cc2c[nH]c3ccccc23)C(=O)N[C@H]1c1ccc(C)cc1	6.28	–
CO[C@@H]1C(=O)O[C@H](C)[C@H](C)/C=C(\C)C[C@H](C)C(=O)N[C@@H](C)C(=O)N(C)[C@H](Cc2c[nH]c3ccccc23)C(=O)N[C@H]1c1ccc(CO)cc1	6.13	–
CO[C@@H]1C(=O)O[C@H](C)[C@H](C)/C=C(\C)C[C@H](C)C(=O)N[C@@H](C)C(=O)N(C)[C@H](Cc2c[nH]c3ccccc23)C(=O)N[C@H]1c1ccc(N)cc1	6.18	–
